Reference: ChEMBL document CHEMBL1144782, “Isoindolo[2,1-a]quinoxaline derivatives, novel potent antitumor agents with dual inhibition of tubulin polymerization and topoisomerase I” (2008)

Tests used:
Format in all cases: functional
MCF7 [1] = assay: Growth inhibition of human MCF7 cells after 72 hrs by MTT assay; settings: MCF7, 72 h
How it was run: (§1)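 Growth inhibition by MTT after 72 h incubation. Resistant sublines: LoVoDoxo and MCF-7 MDR were kept in 0.1 µg/mL doxorubicin; CEMVbl-100 was selected against vinblastine. GI50 given as mean ± SEM of three independent experiments. Resistance index is resistant-line GI50 over parental GI50.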

RXF 393 = assay: Antitumor activity against human RXF393 cells
How it was run: (§2)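 Run by the NCI in its in vitro disease-oriented screen of about 60 human tumour cell lines. For each line it reports pGI50 (50% net growth inhibition), pTGI (total growth inhibition) and pLC50 (50% net cell death), each as –log molar concentration. Where an effect was not reached within the tested range, the highest tested concentration was used.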

UACC-62 = assay: Antitumor activity against human UACC62 cells
How it was run: (§3)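 NCI 60-cell-line screen. Parameters were GI50 (50% net growth inhibition), TGI and LC50, each reported as –log molar concentration. Where an effect was not reached within the tested range, the highest tested concentration was used in the calculation.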

NCI-H226 = assay: Antitumor activity against human NCI-H226 cells; how it was run: as §2
A549 = assay: Antitumor activity against human A549 cells; how it was run: as §2
UACC-257 = assay: Antitumor activity against human UACC257 cells; how it was run: as §3
SF-295 = assay: Antitumor activity against human SF295 cells; how it was run: as §2
SK-MEL-28 = assay: Antitumor activity against human SKMEL28 cells; how it was run: as §2
OVCAR-3 = assay: Antitumor activity against human OVCAR-3 cells; how it was run: as §2
CCRF-CEM [2] = assay: Growth inhibition of human vinblastine-resistant CEM cells after 72 hrs by MTT assay; how it was run: as §1
HT-29 = assay: Antitumor activity against human HT29 cells; how it was run: as §2
Hs-578T = assay: Antitumor activity against human HS578T cells; how it was run: as §2
PC-3 = assay: Antitumor activity against human PC3 cells; how it was run: as §2
MDA-MB-435 = assay: Antitumor activity against human MDA-MB-435 cells; how it was run: as §2
NCI-H460 [3] = assay: Cell viability against human NCI-H460 cells at 10 uM
IGROV-1 = assay: Antitumor activity against human IGROV1 cells; how it was run: as §2
NCI-H23 = assay: Antitumor activity against human NCI-H23 cells; how it was run: as §2
HOP-92 = assay: Antitumor activity against human HOP92 cells; how it was run: as §2
OVCAR-8 = assay: Antitumor activity against human OVCAR8 cells; how it was run: as §2
NCI/ADR-RES = assay: Antitumor activity against human NCI/ADR-RES cells; how it was run: as §2
CCRF-CEM [4] = assay: Resistance index, Ratio of GI50 for human vinblastine-resistant CEM cells to GI50 for human CEM cells
A498 = assay: Antitumor activity against human A498 cells; how it was run: as §2
MCF7 [5] = assay: Resistance index, Ratio of GI50 for human multidrug-resistant MCF7 cells to GI50 for human MCF7 cells; how it was run: as §1
[6] = Antitumor activity against human NCI-H322 cells; how it was run: as §2
CAKI-1 = assay: Antitumor activity against human CAKI1 cells; how it was run: as §2
Malme-3M = assay: Antitumor activity against human MALME3M cells; how it was run: as §2
CCRF-CEM [7] = assay: Growth inhibition of human CEM cells after 72 hrs by MTT assay; how it was run: as §1
CCRF-CEM [8] = assay: Antitumor activity against human CCRF-CEM cells; how it was run: as §2
SK-MEL-2 = assay: Antitumor activity against human SKMEL2 cells; how it was run: as §2
786-0 = assay: Antitumor activity against human 786-0 cells; how it was run: as §2
SF-268 = assay: Cell viability against human SF268 cells at 10 uM
COLO 205 = assay: Antitumor activity against human COLO205 cells; how it was run: as §2
TK-10 = assay: Antitumor activity against human TK10 cells; how it was run: as §3
SK-OV-3 = assay: Antitumor activity against human SKOV3 cells; how it was run: as §2
SN12C = assay: Antitumor activity against human SN12C cells; how it was run: as §2
NCI-H460 [9] = assay: Antitumor activity against human NCI-H460 cells; how it was run: as §2
SNB-19 = assay: Antitumor activity against human SNB19 cells; how it was run: as §2
MCF7 [10] = assay: Cell viability against human MCF7 cells at 10 uM
SW-620 = assay: Antitumor activity against human SW620 cells; how it was run: as §3
HCC 2998 = assay: Antitumor activity against human HCC2998 cells; how it was run: as §2
BT-549 = assay: Antitumor activity against human BT549 cells; how it was run: as §2
[11] = read-out: Log LC50 (the source's name) (converted)

Cc1cccc2c1[nH]c(=O)c1c3ccccc3cn21
GI50 (MCF7 [1]): 3.7 µM
GI50 (RXF 393): 9.12 µM
CC50 (RXF 393; [11]): > 100 µM
TGI (RXF 393; read-out: pTGI (converted)): 38 µM
GI50 (UACC-62): 6.92 µM
LC50 (UACC-62): 95.5 µM
TGI (UACC-62; read-out: pTGI (converted)): 28.2 µM
GI50 (NCI-H226): 3.24 µM
LC50 (50% net cell kill) (NCI-H226): > 100 µM
TGI (NCI-H226; read-out: pTGI (converted)): 27.5 µM
GI50 (A549): 5.01 µM
CC50 (A549; [11]): > 100 µM
TGI (A549; read-out: pTGI (converted)): > 100 µM
GI50 (UACC-257): 16.6 µM
LC50 (UACC-257): > 100 µM
TGI (UACC-257; read-out: pTGI (converted)): 93.3 µM
GI50 (SF-295): 2.63 µM
CC50 (SF-295; [11]): > 100 µM
TGI (SF-295; read-out: pTGI (converted)): 25.1 µM
GI50 (SK-MEL-28): 6.92 µM
CC50 (SK-MEL-28; [11]): > 100 µM
TGI (SK-MEL-28; read-out: pTGI (converted)): > 100 µM
GI50 (OVCAR-3): 4.79 µM
LC50 (50% net cell death) (OVCAR-3): > 100 µM
TGI (OVCAR-3; read-out: pTGI (converted)): 28.2 µM
GI50 (CCRF-CEM [2]): 3 µM
GI50 (HT-29): 2.19 µM
LC50 (HT-29): 36.3 µM
TGI (HT-29; read-out: pTGI (converted)): 13.2 µM
GI50 (Hs-578T): 21.9 µM
CC50 (Hs-578T; [11]): > 100 µM
TGI (Hs-578T; read-out: pTGI (converted)): 64.6 µM
GI50 (PC-3): 3.89 µM
LC50 (50% net cell death) (PC-3): > 100 µM
TGI (PC-3; read-out: pTGI (converted)): 44.7 µM
GI50 (MDA-MB-435): 3.16 µM
LC50 (50% net cell death) (MDA-MB-435): 95.5 µM
TGI (MDA-MB-435; read-out: pTGI (converted)): 11.5 µM
Activity (NCI-H460 [3]): 2%
GI50 (IGROV-1): 3.72 µM
CC50 (IGROV-1; [11]): > 100 µM
TGI (IGROV-1; read-out: pTGI (converted)): > 100 µM
GI50 (NCI-H23): 17.4 µM
LC50 (50% net cell kill) (NCI-H23): 87.1 µM
TGI (NCI-H23; read-out: pTGI (converted)): 38.9 µM
GI50 (HOP-92): 3.98 µM
LC50 (HOP-92): > 100 µM
TGI (HOP-92; read-out: pTGI (converted)): 32.4 µM
GI50 (OVCAR-8): 3.55 µM
LC50 (50% net cell death) (OVCAR-8): > 100 µM
TGI (OVCAR-8; read-out: pTGI (converted)): > 100 µM
GI50 (NCI/ADR-RES): 12 µM
LC50 (NCI/ADR-RES): > 100 µM
TGI (NCI/ADR-RES; read-out: pTGI (converted)): 34.7 µM
RatioGI50 (CCRF-CEM [4]): 1.04
GI50 (A498): 16.2 µM
CC50 (A498; [11]): > 100 µM
TGI (A498; read-out: pTGI (converted)): 41.7 µM
RatioGI50 (MCF7 [5]): 2.2
GI50 [6]: 13.5 µM
LC50 (50% net cell death) [6]: > 100 µM
TGI ([6]; read-out: pTGI (converted)): 45.7 µM
GI50 (CAKI-1): 2.19 µM
LC50 (CAKI-1): > 100 µM
TGI (CAKI-1; read-out: pTGI (converted)): 8.71 µM
GI50 (Malme-3M): 8.32 µM
CC50 (Malme-3M; [11]): 67.6 µM
TGI (Malme-3M; read-out: pTGI (converted)): 24.5 µM
GI50 (CCRF-CEM [7]): 2.9 µM
GI50 (CCRF-CEM [8]): 1.2 µM
LC50 (CCRF-CEM [8]): 74.1 µM
TGI (CCRF-CEM [8]; read-out: pTGI (converted)): 12.6 µM
GI50 (SK-MEL-2): 14.5 µM
LC50 (SK-MEL-2): > 100 µM
TGI (SK-MEL-2; read-out: pTGI (converted)): > 100 µM
GI50 (786-0): 5.89 µM
CC50 (786-0; [11]): > 100 µM
TGI (786-0; read-out: pTGI (converted)): 32.4 µM
Activity (SF-268): 55%
GI50 (COLO 205): 7.41 µM
LC50 (COLO 205): > 100 µM
TGI (COLO 205; read-out: pTGI (converted)): 34.7 µM
GI50 (TK-10): 26.9 µM
CC50 (TK-10; [11]): > 100 µM
TGI (TK-10; read-out: pTGI (converted)): 87.1 µM
GI50 (SK-OV-3): 27.5 µM
LC50 (50% net cell kill) (SK-OV-3): > 100 µM
TGI (SK-OV-3; read-out: pTGI (converted)): > 100 µM
GI50 (SN12C): 1.82 µM
LC50 (SN12C): > 100 µM
TGI (SN12C; read-out: pTGI (converted)): 19.1 µM
GI50 (NCI-H460 [9]): 1.91 µM
CC50 (NCI-H460 [9]; [11]): 31.6 µM
TGI (NCI-H460 [9]; read-out: pTGI (converted)): 10 µM
GI50 (SNB-19): 15.5 µM
CC50 (SNB-19; [11]): > 100 µM
TGI (SNB-19; read-out: pTGI (converted)): 47.9 µM
Activity (MCF7 [10]): 27%
GI50 (SW-620): 5.75 µM
CC50 (SW-620; [11]): 42.7 µM
TGI (SW-620; read-out: pTGI (converted)): 17.8 µM
GI50 (HCC 2998): 4.57 µM
LC50 (HCC 2998): 40.7 µM
TGI (HCC 2998; read-out: pTGI (converted)): 16.2 µM
GI50 (BT-549): 12 µM
LC50 (50% net cell kill) (BT-549): > 100 µM
TGI (BT-549; read-out: pTGI (converted)): 58.9 µM
